≈ marks a conversion by molar mass, not a printed value.

A word on the MIC: it is the lowest concentration that inhibits growth of the organism. One may read the IC50 as the concentration that inhibits the measured activity by half.

What all share (type): functional
Test [1] concerns Escherichia coli. The test is described as follows: Relative sensitizing activity against Escherichia coli was determined as a percent of pPMBN (50 ug/mL) as a control. An outline of the steps:
(§1)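 Clinical isolates at 1 × 10^5 CFU per well, in ISB with a 2-fold serial dilution (1000-0.5 µg/mL) of novobiocin. Peptide added at 50 µg/mL final. Incubated 20 h at 37 °C and read by visible growth. Sensitizing activity is the fold drop in novobiocin MIC with versus without peptide, expressed as percent of that given by 50 µg/mL pPMBN.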

For test [2], the system named is Escherichia coli. The test is described as follows: Antimicrobial activity against Escherichia coli (Escherichia coli). An outline of the steps: (§2)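 Clinical isolates grown on nutrient agar and kept at 4 °C. Overnight culture in isotonic sensitest broth (ISB) adjusted to 1 × 10^5 CFU/mL and inoculated into wells holding a 2-fold serial dilution (1000-0.5 µg/mL) of test agent in ISB. Incubated 20 h at 37 °C. MIC is the lowest concentration with no visible growth. 4-8 separate tests, varying by no more than one dilution.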

Test [3] deals with Klebsiella pneumoniae. Description: Antimicrobial activity against Klebsiella pneumoniae (Klebsiella pneumoniae). Summed up: as §2
Test [4] has as its system Klebsiella pneumoniae. Description: Relative sensitizing activity against Klebsiella pneumoniae was determined as a percent of pPMBN (50 ug/mL) as a control. Summed up: as §1
Test [5] has as its system Escherichia coli. Description: Minimal inhibitory concentration of compound required against Escherichia coli was evaluated; Inactive. Summed up: as §2
The subject of test [6] is Klebsiella pneumoniae. The test is described as follows: Minimal inhibitory concentration of compound required against Klebsiella pneumoniae was evaluated; Inactive. Summed up: as §2
Another test concerns Pseudomonas aeruginosa. The test is described as follows: Minimal inhibitory concentration of compound required against Pseudomonas aeruginosa was evaluated. Summed up:
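P. aeruginosa clinical isolate kept on nutrient agar at 4 °C. Overnight culture in isotonic sensitest broth adjusted to 1 × 10^5 CFU/mL and added to serial 2-fold dilutions (1000-0.5 µg/mL) of test agent in the same broth. MIC is the lowest concentration with no visible growth after 20 h at 37 °C. 4-8 separate tests, varying by no more than one dilution.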

The test system of test [7] is Escherichia coli. The test is described as follows: Inhibitory concentration required to displace dansyl-PMBN (0.55 uM) from maximal specific binding to Escherichia coli LPS. Summed up: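 Fluorescence displacement assay. E. coli LPS (3 µg/mL, ~2 × 10^-7 M) in 5 mM HEPES pH 7.2 was pre-equilibrated with dansyl-PMBN (0.55 µM). Peptide was added stepwise at 5-min intervals from 1 × 10^-5 to 1 × 10^-3 M stocks. Fluorescence read at excitation 340 nm and emission 485 nm after each addition. Percent inhibition was plotted against concentration to give maximal and 50% displacement. 2-3 repeats.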

As for `CO[C@@H]1[C@@H](OC(N)=O)[C@@H](O)[C@H](Oc2ccc3c(O)c(NC(=O)c4ccc(O)c(CC=C(C)C)c4)c(=O)oc3c2C)OC1(C)C` [NOVOBIOCIN], the minimum inhibitory concentration (MIC) worked out at 125 µg/mL in the test with Escherichia coli [1], 125 µg/mL (≈ 204 µM) against Escherichia coli [2], 250 µg/mL (≈ 408 µM) in the test with Klebsiella pneumoniae [3] and 62 µg/mL in the test with Klebsiella pneumoniae [4].

Regarding `CC(C)C[C@@H]1NC(=O)[C@@H](Cc2ccccc2)NC(=O)[C@H](CCN)NC(=O)[C@@H](NC(=O)[C@H](CCN)NC(=O)[C@@H](N)[C@@H](C)O)CCNC(=O)[C@H]([C@@H](C)O)NC(=O)[C@H](CCN)NC(=O)[C@H](CCN)NC1=O` (stereo in doubt; form 1) [listing 1 of 2 here], the Activity in the test on Escherichia coli [1] and in the test with Klebsiella pneumoniae [4] was 100% each time. The minimal inhibitory concentration (MIC) is no less than 1000 µg/mL in the test with Escherichia coli [5], no less than 1000 µg/mL in the test with Klebsiella pneumoniae [6] and 8 µg/mL (≈ 8.31 µM) in the test on Pseudomonas aeruginosa.

The compound `CC(C)C[C@@H]1NC(=O)[C@@H](Cc2ccccc2)NC(=O)[C@H](CCN)NC(=O)[C@@H](NC(=O)[C@H](CCN)NC(=O)[C@@H](N)[C@@H](C)O)CCCCNC(=O)[C@H]([C@@H](C)O)NC(=O)[C@H](CCN)NC(=O)[C@H](CCN)NC1=O` yielded an IC50 in the test with Escherichia coli [7] (Escherichia coli) of 8 µM.

`CC(C)C[C@@H]1NC(=O)[C@@H](Cc2ccccc2)NC(=O)[C@H](CCN)NC(=O)[C@H](CCN)NC(=O)[C@@H](NC(=O)[C@@H](N)[C@@H](C)O)CCNC(=O)[C@H]([C@@H](C)O)NC(=O)[C@H](CCN)NC(=O)[C@H](CCN)NC1=O`: the half-inhibitory concentration (IC50) with Escherichia coli [7] (Escherichia coli) was 8 µM.

As to `CC(C)C[C@@H]1NC(=O)[C@H](Cc2ccccc2)NC(=O)[C@H](CCN)NC(=O)[C@@H](NC(=O)[C@H](CCN)NC(=O)[C@@H](N)[C@@H](C)O)CCNC(=O)[C@H]([C@@H](C)O)NC(=O)[C@H](CCN)NC(=O)[C@H](CCN)NC1=O`, in the test with Escherichia coli [7] (Escherichia coli), the IC50 came to 8 µM.

In the case of `CC(C)C[C@@H]1NC(=O)[C@@H](Cc2ccccc2)NC(=O)[C@H](CCCN)NC(=O)[C@@H](NC(=O)[C@H](CCCN)NC(=O)[C@@H](N)[C@@H](C)O)CCCNC(=O)[C@H]([C@@H](C)O)NC(=O)[C@H](CCCN)NC(=O)[C@H](CCCN)NC1=O`, in the test on Escherichia coli [7] (Escherichia coli), the half-maximal inhibitory concentration (IC50) was 25 µM.

Compound `CC(C)C[C@@H]1NC(=O)[C@@H](Cc2ccccc2)NC(=O)[C@H](CCCCN)NC(=O)[C@@H](NC(=O)[C@H](CCCCN)NC(=O)[C@@H](N)[C@@H](C)O)CCCCNC(=O)[C@H]([C@@H](C)O)NC(=O)[C@H](CCCCN)NC(=O)[C@H](CCCCN)NC1=O` showed an IC50 with Escherichia coli [7] (Escherichia coli) of 35 µM.

As to `CC(C)C[C@@H]1NC(=O)[C@@H](Cc2ccccc2)NC(=O)[C@H](CCN=C(N)N)NC(=O)[C@@H](NC(=O)[C@H](CCN=C(N)N)NC(=O)[C@@H](N)[C@@H](C)O)CCNC(=O)[C@H]([C@@H](C)O)NC(=O)[C@H](CCN=C(N)N)NC(=O)[C@H](CCN=C(N)N)NC1=O`, the IC50 in the test with Escherichia coli [7] (Escherichia coli) is 3.8 µM.

Turning to `CC(C)C[C@@H]1NC(=O)[C@@H](Cc2ccccc2)NC(=O)[C@@H](NC(=O)[C@H](CCN)NC(=O)[C@H](CCN)NC(=O)[C@@H](N)[C@@H](C)O)CCNC(=O)[C@H]([C@@H](C)O)NC(=O)[C@H](CCN)NC(=O)[C@H](CCN)NC1=O`, the 50% inhibitory concentration (IC50) with Escherichia coli [7] (Escherichia coli) worked out at 15 µM.

As for `CC(C)C[C@@H]1NC(=O)[C@@H](Cc2ccccc2)NC(=O)[C@H](CCN)NC(=O)[C@@H](NC(=O)[C@H](CCN)NC(=O)[C@@H](N)[C@@H](C)O)CCNC(=O)[C@H]([C@@H](C)O)NC(=O)[C@H](CCN)NC(=O)[C@H](CCN)NC1=O` (stereo in doubt; form 1) [listing 2 of 2 here], in the test with Escherichia coli [7] (Escherichia coli), the 50% inhibitory concentration (IC50) came to 2.5 µM.

In turn, POLYMYXIN B gave an IC50 in the test with Escherichia coli [7] of 0.5 µM.

With `CC(C)C[C@@H]1NC(=O)[C@@H](Cc2ccccc2)NC(=O)[C@H](CCN)NC(=O)[C@@H](NC(=O)[C@H](CCN)NC(=O)[C@@H](N)[C@@H](C)O)CCNC(=O)[C@H]([C@@H](C)O)NC(=O)[C@H](CCN)NC(=O)[C@H](CCN)NC1=O` (stereo in doubt; form 2), the IC50 in the test with Escherichia coli [7] was determined as 3 µM.
